Series [1] is described as follows: Plasma concentration in po dosed LPS-induced Lewis rat model at ED50 concentration measured after 5.5 hrs of initial dose by LC-MS/MS analysis. Format: ADME, organism-based. The gist of the method: (§1)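 Male Lewis rats (225-250 g, 5 per group) were fasted 18 h, then dosed orally at 0.2-60 mg/kg as a suspension in 0.5% methylcellulose/0.025% Tween 20. LPS 1 mg/kg was given i.v. 4 h later. Blood was taken by cardiac puncture 90 min after LPS. Serum TNFα was read by ELISA and drug by LC-MS/MS, three independent experiments. 4-parameter fit. Unbound values were corrected with measured rat plasma protein binding.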

Series [2] in a line: Inhibition of IL-8 production in LPS induced human Whole blood cell preincubated with compound for 1 hr followed by LPS induction and measured after 16 hrs. The class given is functional, cell-based. Put shortly: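 Human whole blood was stimulated ex vivo with LPS 100 ng/ml. Plasma cytokines were read by MSD 4-plex: TNFα at 4 h; IL-1β, IL-6 and IL-8 at 16 h. Data are means ±S.E.M. of two independent experiments in duplicate, three donors. IC50 by 4-parameter nonlinear regression.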

Series [3] concerns the target T1, Tyrosine-protein kinase Mer (Homo sapiens, UniProt Q12866).
T1 sequence (Q12866 whole entry): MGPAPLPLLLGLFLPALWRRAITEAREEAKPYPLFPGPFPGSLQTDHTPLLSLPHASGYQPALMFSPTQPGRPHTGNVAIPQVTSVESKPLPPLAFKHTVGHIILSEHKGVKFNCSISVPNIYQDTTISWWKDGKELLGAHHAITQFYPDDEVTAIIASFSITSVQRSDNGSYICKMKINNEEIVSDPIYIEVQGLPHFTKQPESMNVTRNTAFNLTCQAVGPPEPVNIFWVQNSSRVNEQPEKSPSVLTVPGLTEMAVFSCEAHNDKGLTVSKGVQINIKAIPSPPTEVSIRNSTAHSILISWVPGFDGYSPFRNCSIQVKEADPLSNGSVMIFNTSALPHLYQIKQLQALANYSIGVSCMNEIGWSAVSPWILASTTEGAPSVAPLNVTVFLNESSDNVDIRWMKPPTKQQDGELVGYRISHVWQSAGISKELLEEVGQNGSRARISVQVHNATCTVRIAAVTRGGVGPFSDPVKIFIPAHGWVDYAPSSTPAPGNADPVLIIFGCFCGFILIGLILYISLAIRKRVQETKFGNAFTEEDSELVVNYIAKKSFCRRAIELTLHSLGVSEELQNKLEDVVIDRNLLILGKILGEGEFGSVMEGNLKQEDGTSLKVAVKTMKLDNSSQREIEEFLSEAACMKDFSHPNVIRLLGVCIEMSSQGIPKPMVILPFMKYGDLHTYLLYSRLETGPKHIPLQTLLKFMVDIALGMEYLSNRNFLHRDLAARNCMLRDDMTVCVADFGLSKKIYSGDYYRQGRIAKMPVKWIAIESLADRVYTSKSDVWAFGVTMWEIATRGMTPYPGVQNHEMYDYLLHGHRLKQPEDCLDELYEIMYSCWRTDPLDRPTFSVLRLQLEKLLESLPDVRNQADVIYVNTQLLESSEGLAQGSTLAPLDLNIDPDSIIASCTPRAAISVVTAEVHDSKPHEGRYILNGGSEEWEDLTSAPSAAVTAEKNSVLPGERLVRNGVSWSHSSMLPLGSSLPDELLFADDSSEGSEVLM
Put plainly: Inhibition of Mer (unknown origin). The gist of the method: (§2)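 Kinase panel: 200 kinases were first screened at 1 μM inhibitor for percent inhibition. Those above 50% inhibition were then titrated for IC50. MgATP was fixed at the Km(app) determined for each enzyme.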

A short description of series [4]: Plasma protein binding in human. Format: ADME, cell-free. The conditions noted are these: read-out: PPB (converted). Put shortly:
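Binding to rat and human plasma was measured in vitro by ultracentrifugation.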

For series [5], the system named is Rattus norvegicus. Put plainly: Antiinflammatory activity in acute LPS induced TNF-alpha production in Lewis rat model administered via oral dose pretreated for 4 hrs followed by LPS stimulation and measured after 90 mins […]. Format: functional. The conditions noted are these: 5.5 h, time 330 min. Put shortly:
as §1

Series [6] in a line: Cmax in Sprague-Dawley rat at 3 mg/kg, po measured upto 24 hrs by […] analysis. Format: ADME, organism-based. The conditions noted are these: in vivo. Put shortly: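 Male Sprague-Dawley rats (275-300 g), carotid-catheterized and acclimated overnight. Dosing was i.v. at 1 mpk (n=2) in 70% saline/20% PEG-400/10% ethanol, or oral at 3 mpk (n=3) as a suspension in 0.5% HPMC/Tween. Plasma drug was measured by LC-MS/MS. Cmax and Tmax were read from individual profiles. t½ came from the terminal log-linear slope and AUC by the linear trapezoidal rule. CL = dose/AUC0-∞, Vdss = CL×MRT, F = dose-normalized AUC po/iv.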

For series [7], the target named is Cyclin-dependent kinase 1/cyclin B1 (Homo sapiens, UniProt P06493). Put plainly: Inhibition of CDK1/cycB (unknown origin). The class given is protein-complex assay. Put shortly: as §2
Series [8] in a line: Cytotoxicity against human PBMC cells assessed as reduction in cell viability at upto 20 uM. The class given is toxicity, cell-based.
The nature of series [9]: Inhibition of AMPK (unknown origin). More on the design: species or system Homo sapiens.
For series [10], the target named is T2, Serine/threonine-protein kinase 17A (Homo sapiens, UniProt Q9UEE5).
T2 sequence (Q9UEE5 whole entry): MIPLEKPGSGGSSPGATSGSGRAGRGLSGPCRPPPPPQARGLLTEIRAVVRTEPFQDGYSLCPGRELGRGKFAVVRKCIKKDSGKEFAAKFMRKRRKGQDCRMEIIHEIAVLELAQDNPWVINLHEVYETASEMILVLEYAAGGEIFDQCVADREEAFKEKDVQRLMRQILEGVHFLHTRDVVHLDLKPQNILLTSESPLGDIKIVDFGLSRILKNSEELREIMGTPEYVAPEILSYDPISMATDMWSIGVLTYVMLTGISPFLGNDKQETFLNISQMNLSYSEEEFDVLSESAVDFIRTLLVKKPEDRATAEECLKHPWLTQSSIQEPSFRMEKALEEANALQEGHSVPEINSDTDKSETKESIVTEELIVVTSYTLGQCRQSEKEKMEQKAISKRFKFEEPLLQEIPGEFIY
Put plainly: Inhibition of DRAK1 (unknown origin). Put shortly:
as §2

The nature of series [11]: Cmax in chronic SCW-induced arthritis Lewis rat model plasma at ED80 concentration. Format: ADME, cell-free. Put shortly: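 Female Lewis rats (125-140 g) received a single i.p. streptococcal cell wall injection. Animals showing the acute phase were pooled, 4-8 per group over three experiments. Dosing was oral gavage b.i.d., days 10-21, in methylcellulose-Tween-20 vehicle. Hind paw volume was read by displacement plethysmometer on day 21, as % inhibition of swelling. Plasma was sampled up to 11 h after the last dose, 3 rats per dose. ED values came from fitted curves.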

Series [12] is filed under the species Rattus norvegicus. Put plainly: Inhibition of rat MK2 assessed as unbound fraction.
A short description of series [13]: Unbound plasma concentration in po dosed LPS-induced Lewis rat model at ED50 concentration measured after 5.5 hrs of initial dose by LC-MS/MS analysis. Format: ADME, organism-based. The conditions noted are these: in vivo. Put shortly:
as §1

The target of series [14] is Cyclin-dependent kinase 5/CDK5 activator 1 (Homo sapiens, UniProt Q00535). Put plainly: Inhibition of CDK5/p35 (unknown origin). Format: protein-complex assay. Put shortly:
as §2

Series [15] has as its target Receptor-interacting serine/threonine-protein kinase 2 (Homo sapiens, UniProt O43353). Put plainly: Inhibition of RIPK2 (unknown origin). The gist of the method:
as §2

This is an account of results in ChEMBL document CHEMBL5678801, “A benzothiophene inhibitor of mitogen-activated protein kinase-activated protein kinase 2 inhibits tumor necrosis factor alpha production and has oral anti-inflammatory efficacy in acute and chronic models of inflammation” (J Pharmacol Exp Ther, 2010).

Chain of Cyclin-dependent kinase 5/CDK5 activator 1 (Q00535 whole entry): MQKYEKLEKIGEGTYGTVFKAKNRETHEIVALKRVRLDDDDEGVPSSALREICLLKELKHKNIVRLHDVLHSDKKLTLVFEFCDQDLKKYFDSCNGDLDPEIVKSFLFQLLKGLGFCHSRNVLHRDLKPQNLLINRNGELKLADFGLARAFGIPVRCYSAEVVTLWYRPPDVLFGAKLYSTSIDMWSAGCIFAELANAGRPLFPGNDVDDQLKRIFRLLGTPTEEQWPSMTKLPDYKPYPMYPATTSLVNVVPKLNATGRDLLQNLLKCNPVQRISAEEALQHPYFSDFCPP
Chain of Cyclin-dependent kinase 5/CDK5 activator 1 (Q15078 whole entry, further chain): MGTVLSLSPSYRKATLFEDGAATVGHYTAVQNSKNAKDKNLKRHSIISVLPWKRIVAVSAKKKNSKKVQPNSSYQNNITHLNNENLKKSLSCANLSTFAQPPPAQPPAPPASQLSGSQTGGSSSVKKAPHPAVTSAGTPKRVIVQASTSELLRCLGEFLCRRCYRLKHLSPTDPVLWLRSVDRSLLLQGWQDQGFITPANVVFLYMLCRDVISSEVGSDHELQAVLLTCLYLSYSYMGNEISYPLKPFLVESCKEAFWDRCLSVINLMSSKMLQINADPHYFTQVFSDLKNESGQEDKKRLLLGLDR
Chain of Receptor-interacting serine/threonine-protein kinase 2 (O43353 whole entry): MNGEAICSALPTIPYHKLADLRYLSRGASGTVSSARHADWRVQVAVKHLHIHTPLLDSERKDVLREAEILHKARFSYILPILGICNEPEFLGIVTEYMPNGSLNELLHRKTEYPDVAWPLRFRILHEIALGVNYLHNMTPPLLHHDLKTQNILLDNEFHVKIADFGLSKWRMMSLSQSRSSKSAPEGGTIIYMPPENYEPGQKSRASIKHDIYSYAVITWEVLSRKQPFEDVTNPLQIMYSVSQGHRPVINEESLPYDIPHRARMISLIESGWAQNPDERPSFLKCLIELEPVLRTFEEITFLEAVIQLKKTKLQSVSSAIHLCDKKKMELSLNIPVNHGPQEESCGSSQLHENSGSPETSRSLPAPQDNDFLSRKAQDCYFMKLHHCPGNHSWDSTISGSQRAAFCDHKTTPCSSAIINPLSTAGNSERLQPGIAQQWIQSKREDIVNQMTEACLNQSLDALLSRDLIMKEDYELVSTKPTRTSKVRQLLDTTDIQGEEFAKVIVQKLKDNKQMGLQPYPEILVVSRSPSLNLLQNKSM
Chain of Cyclin-dependent kinase 1/cyclin B1 (P06493 whole entry): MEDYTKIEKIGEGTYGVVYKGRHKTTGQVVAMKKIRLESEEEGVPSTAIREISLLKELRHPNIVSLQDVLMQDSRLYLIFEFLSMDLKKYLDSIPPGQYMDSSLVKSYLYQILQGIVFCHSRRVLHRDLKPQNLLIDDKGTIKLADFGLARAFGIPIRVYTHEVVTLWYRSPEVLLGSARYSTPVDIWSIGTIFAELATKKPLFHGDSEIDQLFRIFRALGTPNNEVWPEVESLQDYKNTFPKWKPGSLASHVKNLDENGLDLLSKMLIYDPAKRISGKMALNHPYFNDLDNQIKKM
Chain of Cyclin-dependent kinase 1/cyclin B1 (P14635 whole entry, further chain): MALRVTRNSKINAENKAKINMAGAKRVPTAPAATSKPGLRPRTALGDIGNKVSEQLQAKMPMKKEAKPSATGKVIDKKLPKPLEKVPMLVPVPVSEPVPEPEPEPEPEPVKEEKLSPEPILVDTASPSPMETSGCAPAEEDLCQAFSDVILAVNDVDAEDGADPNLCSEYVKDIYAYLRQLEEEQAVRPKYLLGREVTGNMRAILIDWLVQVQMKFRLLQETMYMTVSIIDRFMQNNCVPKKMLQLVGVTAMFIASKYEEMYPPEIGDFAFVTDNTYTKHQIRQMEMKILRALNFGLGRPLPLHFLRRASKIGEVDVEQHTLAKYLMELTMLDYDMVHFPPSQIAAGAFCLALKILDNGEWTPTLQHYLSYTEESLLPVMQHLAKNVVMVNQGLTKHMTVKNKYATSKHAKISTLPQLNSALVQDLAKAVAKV

What is called IC50 is the concentration needed to halve the response being measured. What is called ED50 is the midpoint of the dose-response relation. Usually Cmax stands for the highest concentration seen after dosing. In series [1], `Cc1ccc(-c2ccc3c(ccc4sc5c(c43)NC[C@@H](C)NC5=O)n2)cn1` yielded a concentration at 5.5 h of 1400 nM. The IC50 in series [2] was greater than 25000 nM; in series [3] it was 76 nM; in series [7], 354 nM; in series [9], 117 nM; in series [10], 71 nM; in [14] it was 902 nM. In addition, the IC50 in [15] is 590 nM. Further, the fraction unbound in [4] was 0.064. Besides, the ED50 with Rattus norvegicus [5] was 6.9 mg/kg. For the same compound, the ED80 with Rattus norvegicus [5] is 19 mg/kg. Also, the Cmax was 660 nM in series [6] and 28000 nM in series [11]. The Activity result in series [8] was “Non-Toxic”. In the series listed under Rattus norvegicus [12], the fEC50 is 110 nM. Moreover, the Cp(f) in series [13] came out at 110 nM.
